Experimental findings from ChEMBL document CHEMBL1156749 (Bioorg Med Chem Lett, 2009) are described below.

Assay [1] is filed under the species Rattus norvegicus. The experiment in a line: Selectivity ratio of Ki for rat DAT to Ki for SERT. The essentials: (§1)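 Ratio of Ki values from rat brain tissue displacement assays: [3H]WIN 35,428 for DAT, [3H]citalopram for SERT, [3H]nisoxetine for NET. Test agents were oxalate salts. Each Ki is the mean of three experiments run in triplicate.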
Assay [2] is filed under the species Rattus norvegicus. In words: Selectivity ratio of Ki for rat NET to Ki for SERT. The essentials:
as §1

The species entered for assay [3] is Rattus norvegicus. In words: Selectivity ratio of Ki for rat NET to Ki for DAT. The essentials:
as §1

For another assay, the target named is Transporter (Rattus norvegicus, UniProt Q63380). The experiment in a line: Displacement of [3H]nisoxetine from NET in rat brain. It counts as tissue-based.
Chain of Transporter (Q63380 whole entry): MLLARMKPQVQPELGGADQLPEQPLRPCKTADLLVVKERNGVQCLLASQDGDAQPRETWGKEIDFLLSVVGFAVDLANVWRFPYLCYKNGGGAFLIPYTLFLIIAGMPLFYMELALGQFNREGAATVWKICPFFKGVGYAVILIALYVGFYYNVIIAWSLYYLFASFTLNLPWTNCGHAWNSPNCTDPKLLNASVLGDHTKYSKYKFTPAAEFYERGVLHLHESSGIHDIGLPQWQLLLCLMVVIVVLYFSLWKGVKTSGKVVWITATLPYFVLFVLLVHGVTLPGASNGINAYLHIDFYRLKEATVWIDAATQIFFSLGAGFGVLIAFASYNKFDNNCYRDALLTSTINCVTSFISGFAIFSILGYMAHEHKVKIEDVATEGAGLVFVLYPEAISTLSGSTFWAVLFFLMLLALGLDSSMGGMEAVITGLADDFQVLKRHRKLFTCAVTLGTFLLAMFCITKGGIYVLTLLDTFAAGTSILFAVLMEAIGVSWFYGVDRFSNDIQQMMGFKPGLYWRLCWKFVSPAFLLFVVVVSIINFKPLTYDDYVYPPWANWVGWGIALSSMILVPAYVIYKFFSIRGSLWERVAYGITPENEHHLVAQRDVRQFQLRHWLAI
Assay [4] concerns the target Sodium-dependent dopamine transporter (Rattus norvegicus, UniProt P23977). In words: Displacement of [3H]WIN-35428 from DAT in rat brain. It counts as tissue-based. Summed up:
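Radioligand displacement from monoamine transporters in rat brain tissue: [3H]WIN 35,428 for DAT, [3H]citalopram for SERT, [3H]nisoxetine for NET. Test agents were used as oxalate salts, and Ki was derived from displacement. Values are mean ± SEM of three experiments, each run in triplicate.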

Assay [5] has as its target Sodium-dependent serotonin transporter (Rattus norvegicus, UniProt P31652). The experiment in a line: Displacement of [3H]citalopram from SERT in rat brain. The assay is classed as tissue-based.

Molecules are shown by their SMILES. pKi: −log10 of the molar value.

Chain of Sodium-dependent dopamine transporter (P23977 whole entry): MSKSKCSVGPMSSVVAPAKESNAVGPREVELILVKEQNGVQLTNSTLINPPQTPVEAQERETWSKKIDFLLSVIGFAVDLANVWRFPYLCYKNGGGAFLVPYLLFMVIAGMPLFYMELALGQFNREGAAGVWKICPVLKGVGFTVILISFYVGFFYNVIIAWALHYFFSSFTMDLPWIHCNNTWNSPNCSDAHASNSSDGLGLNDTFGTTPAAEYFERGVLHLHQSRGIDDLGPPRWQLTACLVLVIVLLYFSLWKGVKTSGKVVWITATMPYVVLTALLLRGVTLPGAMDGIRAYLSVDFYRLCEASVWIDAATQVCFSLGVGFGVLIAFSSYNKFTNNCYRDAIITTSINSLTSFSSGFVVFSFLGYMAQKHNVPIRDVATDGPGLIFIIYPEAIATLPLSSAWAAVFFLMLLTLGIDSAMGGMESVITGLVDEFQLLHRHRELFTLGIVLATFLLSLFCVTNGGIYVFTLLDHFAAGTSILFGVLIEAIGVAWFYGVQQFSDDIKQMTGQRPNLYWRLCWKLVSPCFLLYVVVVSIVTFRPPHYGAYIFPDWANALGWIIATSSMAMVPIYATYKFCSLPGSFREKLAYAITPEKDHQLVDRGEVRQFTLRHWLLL
Chain of Sodium-dependent serotonin transporter (P31652 whole entry): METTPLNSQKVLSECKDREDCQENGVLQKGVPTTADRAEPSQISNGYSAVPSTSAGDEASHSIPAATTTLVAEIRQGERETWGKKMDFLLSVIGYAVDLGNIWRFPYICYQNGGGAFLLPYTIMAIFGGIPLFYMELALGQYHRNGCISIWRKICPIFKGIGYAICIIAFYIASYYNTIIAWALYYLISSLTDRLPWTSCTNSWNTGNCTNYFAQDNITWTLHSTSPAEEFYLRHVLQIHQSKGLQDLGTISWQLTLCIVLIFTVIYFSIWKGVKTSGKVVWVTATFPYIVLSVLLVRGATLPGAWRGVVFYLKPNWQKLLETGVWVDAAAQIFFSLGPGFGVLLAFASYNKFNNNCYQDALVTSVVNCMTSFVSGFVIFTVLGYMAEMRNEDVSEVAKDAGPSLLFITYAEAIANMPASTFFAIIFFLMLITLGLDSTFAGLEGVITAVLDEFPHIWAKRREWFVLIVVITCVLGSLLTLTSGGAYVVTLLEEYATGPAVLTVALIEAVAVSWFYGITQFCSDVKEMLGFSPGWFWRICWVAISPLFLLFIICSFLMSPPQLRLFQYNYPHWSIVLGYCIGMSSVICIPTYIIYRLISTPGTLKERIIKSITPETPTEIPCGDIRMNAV

For `Clc1ccc(CO[C@@]2(c3ccc(Cl)c(Cl)c3)C[C@H]3CC[C@@H](C2)N3)cc1`, the Ratio was determined as 46 in the assay listed under Rattus norvegicus [1], 246 in the assay filed under Rattus norvegicus [2] and 5.4 in the assay filed under Rattus norvegicus [3].

Consider `Clc1ccc([C@]2(OCc3ccccc3)C[C@H]3CC[C@@H](C2)N3)cc1`, for which the pKi on Transporter was 5.76; in assay [4], 6.76; in assay [5], 7.19. Also, the Ratio amounted to 2.7 in the assay listed under Rattus norvegicus [1], 26 in the assay listed under Rattus norvegicus [2] and 10 in the assay filed under Rattus norvegicus [3].

In the case of `c1ccc(CO[C@@]2(c3ccccc3)C[C@H]3CC[C@@H](C2)N3)cc1`, in the assay listed under Rattus norvegicus [1], the Ratio came to 0.47. Besides, the results for the pKi in assay [4] and in assay [5] were 6.93 and 6.61, respectively.

Turning to `FC(F)(F)c1ccc([C@]2(OCc3ccccc3)C[C@H]3CC[C@@H](C2)N3)cc1`, the pKi at Transporter was 5.26; in assay [4], 5.86; in assay [5] it was 6.27. The Ratio in the assay listed under Rattus norvegicus [1] was determined as 2.6; in the assay filed under Rattus norvegicus [2], 10; in the assay filed under Rattus norvegicus [3] it was 3.9.

For the molecule `Fc1ccc(C2=CC3CCC(C2)N3)cc1` (centres undefined), the Ratio came to 8.2 in the assay filed under Rattus norvegicus [1] and 1.9 in the assay filed under Rattus norvegicus [3]. The molecule also had a pKi in assay [4] of 5.98.

Turning to `Clc1ccc(CO[C@@]2(c3ccccc3)C[C@H]3CC[C@@H](C2)N3)cc1`, the figures for the pKi (at Transporter; in assay [4]; in assay [5]) were 7.00, 7.66 and 8.21, respectively. Moreover, the Ratio in the assay filed under Rattus norvegicus [1] is 3.6; in the assay filed under Rattus norvegicus [2], 17; in the assay listed under Rattus norvegicus [3], 4.6.

`Clc1ccc(CO[C@@]2(c3ccc(Cl)c(Cl)c3)C[C@H]3CC[C@@H](C2)N3)cc1Cl`: the pKi on Transporter was 5.59; in assay [4], 5.53; in assay [5], 8.33. In addition, the Ratio in the assay listed under Rattus norvegicus [1] was determined as 601; in the assay listed under Rattus norvegicus [2] it was 543; in the assay filed under Rattus norvegicus [3], 0.87.

In the case of `Clc1ccc(C2=CC3CCC(C2)N3)cc1Cl` (centres undefined), the pKi is 7.70 at Transporter, 7.80 in assay [4] and 9.52 in assay [5]. For the same molecule, the Ratio in the assay listed under Rattus norvegicus [1] was 53; in the assay listed under Rattus norvegicus [2] it was 67; in the assay filed under Rattus norvegicus [3] it was 1.3.

`C1=C(c2ccccc2)CC2CCC1N2` (centres undefined): the pKi is 5.89 at Transporter, 5.91 in assay [4] and 6.75 in assay [5]. Further, the Ratio in the assay filed under Rattus norvegicus [1] was found to be 6.9; in the assay listed under Rattus norvegicus [2], 7.3; in the assay listed under Rattus norvegicus [3], 1.1.

Regarding `Clc1ccc(C2=CC3CCC(C2)N3)cc1` (centres undefined), the pKi is 6.92 at Transporter, 6.64 in assay [4] and 8.55 in assay [5]. The Ratio was 83 in the assay listed under Rattus norvegicus [1], 43 in the assay filed under Rattus norvegicus [2] and 0.52 in the assay filed under Rattus norvegicus [3].

Regarding `Clc1ccc(CO[C@@]2(c3ccccc3)C[C@H]3CC[C@@H](C2)N3)cc1Cl`, the pKi is 6.00 at Transporter, 7.80 in assay [4] and 10.21 in assay [5]. Further, the Ratio in the assay listed under Rattus norvegicus [1] was found to be 258; in the assay listed under Rattus norvegicus [2], 16300; in the assay filed under Rattus norvegicus [3], 62.

Turning to `Clc1ccc([C@]2(OCc3ccccc3)C[C@H]3CC[C@@H](C2)N3)cc1Cl`, the pKi is 5.91 on Transporter, 6.15 in assay [4] and 7.21 in assay [5]. For the same molecule, the Ratio in the assay filed under Rattus norvegicus [1] worked out at 11; in the assay listed under Rattus norvegicus [2], 20; in the assay listed under Rattus norvegicus [3], 1.7.

Consider `FC(F)(F)c1ccc(C2=CC3CCC(C2)N3)cc1` (centres undefined), for which the pKi on Transporter was 6.11; in assay [4], 5.83; in assay [5], 8.74. Besides, the figures for the Ratio in the assay filed under Rattus norvegicus [1] and in the assay filed under Rattus norvegicus [2] were 830 and 432, respectively.

Take `Clc1ccc(CO[C@@]2(c3ccc(Cl)cc3)C[C@H]3CC[C@@H](C2)N3)cc1`: the pKi is 5.63 at Transporter, 7.20 in assay [4] and 10.00 in assay [5]. The Ratio was determined as 630 in the assay filed under Rattus norvegicus [1], 23700 in the assay filed under Rattus norvegicus [2] and 38 in the assay listed under Rattus norvegicus [3].

The pKi is the negative decadic logarithm of the Ki, by convention in mol/L. Read a low pKi as a large Ki.
